Test results reported in ChEMBL document CHEMBL5661969, “Preclinical evaluation of a potent novel DNA-dependent protein kinase inhibitor NU7441” (Cancer Res, 2006).

Columns and labels:
[1] = Ratio of drug level in spleen to plasma of human SW620 cell xenografted athymic nude CD1 mouse at 10 mg/kg, ip measured after 60 mins by HPLC analysis; type: ADME, organism-based
How it was run: (§1)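 Female CD-1 nu/nu mice bearing s.c. flank SW620 tumours (1×10^7 cells, ~650 mm³ at 10–14 days) given 10 mg/kg i.p. Tissues snap frozen, homogenised 1:3 in PBS. Acetonitrile precipitation, C18 HPLC with acetate pH 5/acetonitrile 75:25 mobile phase, UV 329 nm; tissue levels by method of addition. Tissue/plasma ratio, mean of three mice per time.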

[2] = Inhibition of DNA-PK in Chinese hamster DNA-PK proficient V3-YAC cells assessed as potentiation of ionizing radiation-induced cytotoxicity by measuring fold change in radiation LD90 at 0.5 umol/L preincubated for 1 hr followed by gamma-irradiation and measured after 16 hrs by crystal violet staining based assay relative to radiation alone; set-up: species or system Cricetulus griseus; settings: dose 0.5 µmol/L; time 17 hrs; condition cancer
How it was run: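 V3-YAC Chinese hamster ovary cells (human DNA-PKcs YAC, kept in 500 μg/mL G-418), RPMI 1640/10% FBS. Cells reseeded drug-free, colonies crystal violet stained after 10–14 days; LD90 ratio without/with inhibitor (DMR90).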

[3] = Ratio of drug level in tumor to plasma of human SW620 cell xenografted athymic nude CD1 mouse at 10 mg/kg, ip measured after 30 mins by HPLC analysis; type: ADME, organism-based; settings: tumor and plasma; how it was run: as §1
LoVo [4] = assay: Cell cycle arrest in human LoVo cells assessed as reduction in S-phase cell population at 1 umol/L measured after 1 hr by propidium iodide staining based flow cytometry relative to control; type: toxicity; set-up: scale not given: the % may be the effect or the level left; settings: 1 µM, dose 1 µmol/L
How it was run: (§2)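 Asynchronous SW620 or LoVo cells, seeded 24 h earlier, given control or 1 μmol/L agent medium for 1 h before ionizing radiation, etoposide or doxorubicin, then incubated a further 16 h. Cells fixed in 70% ethanol, stained with propidium iodide (400 μg/mL) plus RNase (1 mg/mL), and analysed by 488 nm flow cytometry.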

[5] = Elimination half life in BALB/c mouse at 10 mg/kg, ip by HPLC analysis; type: ADME, organism-based; settings: in vivo, read-out: beta t1/2
How it was run: (§3)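 Female BALB/c mice dosed 5 mg/kg i.v. in 10% DMSO/10% cyclodextrin in saline, or 10 mg/kg i.p. or orally at 1 mg/mL in 40% PEG400/saline. Plasma taken at 5, 10, 15, 30, 60, 90, 120, 180, 240 and 360 min, three mice per time. Acetonitrile precipitation, C18 HPLC with UV detection at 329 nm against a plasma standard curve. Parameters derived from mean concentrations.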

[6] = Ratio of drug level in brain to plasma of human SW620 cell xenografted athymic nude CD1 mouse at 10 mg/kg, ip measured after 15 mins by HPLC analysis; type: ADME, organism-based; settings: brain and plasma, read-out: BPR; how it was run: as §1
[7] = Ratio of drug level in brain to plasma of human SW620 cell xenografted athymic nude CD1 mouse at 10 mg/kg, ip measured after 30 mins by HPLC analysis; type: ADME, organism-based; settings: brain and plasma, read-out: BPR; how it was run: as §1
[8] = Ratio of drug level in liver to plasma of human SW620 cell xenografted athymic nude CD1 mouse at 10 mg/kg, ip measured after 15 mins by HPLC analysis; type: ADME, organism-based; how it was run: as §1
[9] = biological target: DNA-dependent protein kinase catalytic subunit (Homo sapiens, UniProt P78527); settings: LoVo, dose 1.0 µmol/L, time 17.0 hrs
Chain of DNA-dependent protein kinase catalytic subunit (P78527 whole entry): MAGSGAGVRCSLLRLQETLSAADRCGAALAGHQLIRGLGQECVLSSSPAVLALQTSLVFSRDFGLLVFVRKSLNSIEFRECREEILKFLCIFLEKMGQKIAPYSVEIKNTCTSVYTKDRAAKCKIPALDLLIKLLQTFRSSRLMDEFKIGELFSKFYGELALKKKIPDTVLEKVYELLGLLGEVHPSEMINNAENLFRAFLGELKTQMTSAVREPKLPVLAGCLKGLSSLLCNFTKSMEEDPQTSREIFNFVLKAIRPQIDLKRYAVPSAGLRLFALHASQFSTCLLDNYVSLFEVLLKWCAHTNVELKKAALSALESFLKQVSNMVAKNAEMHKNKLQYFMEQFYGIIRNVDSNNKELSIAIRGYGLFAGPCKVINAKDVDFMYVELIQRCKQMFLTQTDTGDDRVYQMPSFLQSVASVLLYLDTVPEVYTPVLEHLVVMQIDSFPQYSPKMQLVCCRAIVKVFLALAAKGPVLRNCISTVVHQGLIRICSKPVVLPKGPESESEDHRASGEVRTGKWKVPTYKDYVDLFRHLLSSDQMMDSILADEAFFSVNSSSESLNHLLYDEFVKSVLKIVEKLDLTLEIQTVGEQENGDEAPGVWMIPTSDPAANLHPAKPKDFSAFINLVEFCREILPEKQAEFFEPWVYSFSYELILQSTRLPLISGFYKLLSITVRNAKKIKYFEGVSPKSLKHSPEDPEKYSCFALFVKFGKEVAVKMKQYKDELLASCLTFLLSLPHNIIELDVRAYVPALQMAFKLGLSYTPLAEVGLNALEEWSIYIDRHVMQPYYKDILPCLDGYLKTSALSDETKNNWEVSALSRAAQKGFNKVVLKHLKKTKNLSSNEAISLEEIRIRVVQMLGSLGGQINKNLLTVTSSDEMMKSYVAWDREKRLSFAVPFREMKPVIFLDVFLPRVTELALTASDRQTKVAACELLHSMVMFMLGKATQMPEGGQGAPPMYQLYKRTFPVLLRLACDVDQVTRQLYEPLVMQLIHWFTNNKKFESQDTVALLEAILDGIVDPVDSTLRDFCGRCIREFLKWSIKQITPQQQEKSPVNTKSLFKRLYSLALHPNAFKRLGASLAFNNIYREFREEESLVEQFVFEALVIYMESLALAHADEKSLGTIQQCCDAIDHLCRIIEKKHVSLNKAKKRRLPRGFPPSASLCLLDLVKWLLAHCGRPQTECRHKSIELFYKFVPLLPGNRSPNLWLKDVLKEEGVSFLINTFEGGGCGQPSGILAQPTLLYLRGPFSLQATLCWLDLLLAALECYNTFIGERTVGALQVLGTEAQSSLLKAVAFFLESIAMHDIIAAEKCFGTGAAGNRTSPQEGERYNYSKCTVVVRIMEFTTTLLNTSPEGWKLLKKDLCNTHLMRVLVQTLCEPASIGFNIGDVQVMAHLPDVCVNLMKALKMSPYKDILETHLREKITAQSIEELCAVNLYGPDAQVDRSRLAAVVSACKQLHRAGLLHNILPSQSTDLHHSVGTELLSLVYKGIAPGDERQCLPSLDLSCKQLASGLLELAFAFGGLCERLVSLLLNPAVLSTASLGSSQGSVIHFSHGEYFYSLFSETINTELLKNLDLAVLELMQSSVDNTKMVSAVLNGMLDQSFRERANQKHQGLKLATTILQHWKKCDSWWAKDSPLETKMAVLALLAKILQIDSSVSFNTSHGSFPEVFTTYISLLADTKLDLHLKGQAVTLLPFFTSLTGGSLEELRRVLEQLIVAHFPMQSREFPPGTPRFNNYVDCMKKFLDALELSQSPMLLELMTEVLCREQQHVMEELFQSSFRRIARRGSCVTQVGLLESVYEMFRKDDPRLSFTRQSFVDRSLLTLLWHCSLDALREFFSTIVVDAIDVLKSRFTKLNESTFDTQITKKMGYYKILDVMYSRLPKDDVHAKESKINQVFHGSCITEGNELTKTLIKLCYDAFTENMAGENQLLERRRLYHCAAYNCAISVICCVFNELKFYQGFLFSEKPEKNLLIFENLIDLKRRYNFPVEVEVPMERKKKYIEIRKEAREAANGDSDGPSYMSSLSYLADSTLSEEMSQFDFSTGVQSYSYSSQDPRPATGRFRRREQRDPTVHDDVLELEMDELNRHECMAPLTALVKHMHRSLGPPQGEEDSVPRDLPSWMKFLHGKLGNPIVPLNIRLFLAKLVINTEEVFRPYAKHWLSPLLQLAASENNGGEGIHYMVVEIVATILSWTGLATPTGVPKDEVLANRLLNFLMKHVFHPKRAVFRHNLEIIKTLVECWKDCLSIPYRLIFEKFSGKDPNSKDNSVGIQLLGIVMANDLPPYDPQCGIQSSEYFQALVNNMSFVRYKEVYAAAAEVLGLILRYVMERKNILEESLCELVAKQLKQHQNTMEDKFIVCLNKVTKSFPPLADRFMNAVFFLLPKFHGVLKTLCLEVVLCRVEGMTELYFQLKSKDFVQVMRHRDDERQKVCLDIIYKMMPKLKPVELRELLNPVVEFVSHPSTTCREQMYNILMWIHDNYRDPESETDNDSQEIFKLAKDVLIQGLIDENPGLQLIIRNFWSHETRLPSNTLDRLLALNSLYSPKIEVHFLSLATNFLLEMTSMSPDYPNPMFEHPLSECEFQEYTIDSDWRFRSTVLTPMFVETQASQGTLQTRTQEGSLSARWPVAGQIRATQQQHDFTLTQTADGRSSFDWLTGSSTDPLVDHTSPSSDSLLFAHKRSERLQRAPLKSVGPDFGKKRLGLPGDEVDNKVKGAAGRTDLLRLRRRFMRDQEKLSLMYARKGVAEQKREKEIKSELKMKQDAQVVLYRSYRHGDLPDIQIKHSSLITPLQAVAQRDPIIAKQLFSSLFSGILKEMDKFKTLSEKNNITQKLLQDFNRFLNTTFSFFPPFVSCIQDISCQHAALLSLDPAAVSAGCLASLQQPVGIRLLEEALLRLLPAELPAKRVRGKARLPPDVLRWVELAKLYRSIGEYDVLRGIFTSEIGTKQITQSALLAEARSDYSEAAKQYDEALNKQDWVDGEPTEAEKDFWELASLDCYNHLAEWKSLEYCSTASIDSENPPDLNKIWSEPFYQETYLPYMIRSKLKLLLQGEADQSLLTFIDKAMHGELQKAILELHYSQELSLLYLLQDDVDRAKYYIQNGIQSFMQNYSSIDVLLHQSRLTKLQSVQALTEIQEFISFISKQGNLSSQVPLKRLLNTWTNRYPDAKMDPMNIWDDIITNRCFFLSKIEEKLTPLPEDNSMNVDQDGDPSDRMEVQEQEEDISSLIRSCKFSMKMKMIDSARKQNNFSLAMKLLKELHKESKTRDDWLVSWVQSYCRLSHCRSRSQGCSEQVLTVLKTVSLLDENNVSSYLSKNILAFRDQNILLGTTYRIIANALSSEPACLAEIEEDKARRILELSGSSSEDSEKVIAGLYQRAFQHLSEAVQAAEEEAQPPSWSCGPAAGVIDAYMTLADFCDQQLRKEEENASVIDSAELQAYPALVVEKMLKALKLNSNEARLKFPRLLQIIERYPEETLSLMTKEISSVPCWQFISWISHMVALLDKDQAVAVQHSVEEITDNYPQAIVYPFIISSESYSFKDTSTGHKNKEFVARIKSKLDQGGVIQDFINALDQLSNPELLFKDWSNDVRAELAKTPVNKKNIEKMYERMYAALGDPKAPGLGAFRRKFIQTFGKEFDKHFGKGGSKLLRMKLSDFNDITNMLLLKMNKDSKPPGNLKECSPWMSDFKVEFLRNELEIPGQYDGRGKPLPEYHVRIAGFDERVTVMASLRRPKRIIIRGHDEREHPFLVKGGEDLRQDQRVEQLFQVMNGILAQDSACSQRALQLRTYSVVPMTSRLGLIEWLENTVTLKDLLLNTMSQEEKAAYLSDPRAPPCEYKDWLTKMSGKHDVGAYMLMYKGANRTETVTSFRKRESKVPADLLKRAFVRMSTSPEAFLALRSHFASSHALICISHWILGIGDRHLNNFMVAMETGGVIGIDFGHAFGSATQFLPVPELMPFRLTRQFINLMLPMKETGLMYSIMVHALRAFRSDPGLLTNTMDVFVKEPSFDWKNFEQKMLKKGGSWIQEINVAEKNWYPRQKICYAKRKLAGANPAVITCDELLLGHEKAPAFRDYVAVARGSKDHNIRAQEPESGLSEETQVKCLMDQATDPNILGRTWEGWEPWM

[10] = Clearance in BALB/c mouse at 5 mg/kg, iv by HPLC analysis; type: ADME, organism-based; settings: in vivo; how it was run: as §3
[11] = AUClast in BALB/c mouse at 10 mg/kg, ip by HPLC analysis; type: ADME, organism-based; settings: in vivo; how it was run: as §3
LoVo [12] = assay: Cell cycle arrest in human LoVo cells assessed as increase in G1-phase cell population at 1 umol/L measured after 1 hr by propidium iodide staining based flow cytometry relative to control; type: toxicity; settings: 1 µM, dose 1 µmol/L; how it was run: as §2
[13] = Tmax in BALB/c mouse at 5 mg/kg, iv by HPLC analysis; type: ADME, organism-based; settings: in vivo; how it was run: as §3
[14] = Ratio of drug level in brain to plasma of human SW620 cell xenografted athymic nude CD1 mouse at 10 mg/kg, ip measured after 60 mins by HPLC analysis; type: ADME, organism-based; settings: brain and plasma, read-out: BPR; how it was run: as §1
[15] = Ratio of drug level in liver to plasma of human SW620 cell xenografted athymic nude CD1 mouse at 10 mg/kg, ip measured after 30 mins by HPLC analysis; type: ADME, organism-based; how it was run: as §1
[16] = Ratio of drug level in spleen to plasma of human SW620 cell xenografted athymic nude CD1 mouse at 10 mg/kg, ip measured after 240 mins by HPLC analysis; type: ADME, organism-based; how it was run: as §1
[17] = Ratio of drug level in tumor to plasma of human SW620 cell xenografted athymic nude CD1 mouse at 10 mg/kg, ip measured after 60 mins by HPLC analysis; type: ADME, organism-based; settings: tumor and plasma; how it was run: as §1
[18] = Clearance in BALB/c mouse at 10 mg/kg, ip by HPLC analysis; type: ADME, organism-based; settings: in vivo; how it was run: as §3
[19] = Ratio of drug level in brain to plasma of human SW620 cell xenografted athymic nude CD1 mouse at 10 mg/kg, ip measured after 90 mins by HPLC analysis; type: ADME, organism-based; settings: brain and plasma, read-out: BPR; how it was run: as §1
[20] = AUClast in BALB/c mouse at 10 mg/kg, po by HPLC analysis; type: ADME, organism-based; settings: in vivo; how it was run: as §3
[21] = Ratio of drug level in kidney to plasma of human SW620 cell xenografted athymic nude CD1 mouse at 10 mg/kg, ip measured after 90 mins by HPLC analysis; type: ADME, organism-based; how it was run: as §1
[22] = Oral bioavailability in BALB/c mouse at 10 mg/kg by HPLC analysis; type: ADME, organism-based; settings: in vivo; how it was run: as §3
[23] = Ratio of drug level in tumor to plasma of human SW620 cell xenografted athymic nude CD1 mouse at 10 mg/kg, ip measured after 90 mins by HPLC analysis; type: ADME, organism-based; settings: tumor and plasma; how it was run: as §1
SW-620 = assay: Cell cycle arrest in human SW620 cells assessed as increase in G1-phase cell population at 1 umol/L measured after 16 hrs by propidium iodide staining based flow cytometry relative to control; settings: sw-620, 16 h, 1 µM
[24] = Ratio of drug level in liver to plasma of human SW620 cell xenografted athymic nude CD1 mouse at 10 mg/kg, ip measured after 90 mins by HPLC analysis; type: ADME, organism-based; how it was run: as §1
[25] = Ratio of drug level in tumor to plasma of human SW620 cell xenografted athymic nude CD1 mouse at 10 mg/kg, ip measured after 240 mins by HPLC analysis; type: ADME, organism-based; settings: tumor and plasma; how it was run: as §1
[26] = In vivo inhibition of DNA-PK in human SW620 cells xenografted athymic nude CD1 mouse assessed as potentiation of etoposide phosphate-induced antitumor activity at 10 mg/kg, ip administered 5 times daily for 5 days relative to control; type: functional, SW-620; settings: time 5 day
How it was run: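 CD-1 nude mice carry palpable s.c. SW620 xenografts (~5×5 mm, 8-10 days), five per group. Treated i.p. daily for 5 days with saline, agent in 40% PEG 400/saline, etoposide phosphate 11.35 mg/kg (equal to 10 mg/kg etoposide), or both, agent given immediately before etoposide phosphate. Read-outs are median relative tumour volume, time to 4× volume (growth delay) and body weight.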

## O=c1cc(N2CCOCC2)oc2c(-c3cccc4c3sc3ccccc34)cccc12
[1]
  Kp at 1 h: 3.2
[2]
  fold change (FC): 1.6
[3]
  Kp at 0.5 h: 1.4
LoVo [4]
  Activity: 72%
[5]
  half-life: 53 min
[6]
  Kp at 0.25 h: 1.1
[7]
  Kp at 0.5 h: 2.2
[8]
  Kp at 0.25 h: 6.4
[9]
  LD90: 1 Gy
[10]
  clearance: 65 mL/min/kg
[11]
  AUC(0-t): 2500 ng·h/mL
LoVo [12]
  Activity: 54%
[13]
  Tmax: 5 min
[14]
  Kp at 1 h: 3.2
[15]
  Kp at 0.5 h: 11
[16]
  Kp at 4 h: 19
[17]
  Kp at 1 h: 0.44
[18]
  CL/F: 66 mL/min/kg
[19]
  Kp at 1.5 h: 3
[20]
  AUC(0-t): 817 ng·h/mL
[21]
  Kp at 1.5 h: 14
[22]
  bioavailability: 33%
[23]
  Kp at 1.5 h: 1.5
SW-620
  Activity: 15%
[24]
  Kp at 1.5 h: 19
[25]
  Kp at 4 h: 4.6
[26]
  Efficacy: 100%
